{"source": "paper PMC9722545", "about": "(Structure (London, England : 1993), 2022)", "key": {"[1]": {"system": "CDK2 and CDK1", "details": "no cyclins present; ref Wood et al., 2019; cited from earlier work"}, "[2]": {"system": "CDK7", "details": "KINOMEscan panel of CDKs; ref Lin et al., 2019; cited from earlier work"}, "[3]": {"biological_target": "CDK11 Met160Phe (M160F) (Homo sapiens, UniProt P21127, M516F)", "sequence (P21127 428-736 M516F)": "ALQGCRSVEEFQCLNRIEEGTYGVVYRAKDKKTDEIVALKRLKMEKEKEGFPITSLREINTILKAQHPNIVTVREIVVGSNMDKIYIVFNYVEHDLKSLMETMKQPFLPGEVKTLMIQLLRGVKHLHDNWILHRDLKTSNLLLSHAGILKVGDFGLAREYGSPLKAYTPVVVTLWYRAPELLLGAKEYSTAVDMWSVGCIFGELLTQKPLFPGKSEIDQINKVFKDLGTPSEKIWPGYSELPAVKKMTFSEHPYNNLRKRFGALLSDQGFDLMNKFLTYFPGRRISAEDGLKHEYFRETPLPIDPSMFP", "assay": "ITC binding of OTS964 to CDK11 Met160Phe"}, "[4]": {"biological_target": "CDK11 Gly223Ala (G223A) (Homo sapiens, UniProt P21127, G579A)", "sequence (P21127 428-736 G579A)": "as the sequence (P21127 428-736 M516F) above, with F89M, G152A counted along it", "assay": "ITC binding of OTS964 to CDK11 Gly223Ala"}, "[5]": {"biological_target": "CDK2 Ala144Gly (A144G) (Homo sapiens, UniProt P24941, A144G)", "assay": "ITC binding of OTS964 to CDK2 Ala144Gly", "how_it_was_run": "(§1)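 Human CDK2 (res. 1–298, wild-type or point mutant) is expressed as a GST-PreScission fusion with yeast CAK1 in E. coli BL21(DE3), then tag-cleaved and gel-filtered, with no cyclin. ITC at 25°C in 25 mM HEPES pH 7.5, 250 mM NaCl, 1 mM DTT, 2.0% DMSO: 2250 μM test compound into 150 μM kinase, 38×1 μL injections 180 s apart.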"}, "[6]": {"biological_target": "CDK2 Wild-type (Homo sapiens, UniProt P24941)", "assay": "ITC binding of OTS964 to CDK2 wild-type", "how_it_was_run": "as §1"}, "[7]": {"biological_target": "CDK11 G223A/E89G/M160F (Homo sapiens, UniProt P21127, E445G/G579A/M516F)", "sequence (P21127 428-736 E445G/M516F/G579A)": "as the sequence (P21127 428-736 M516F) above, with E18G, G152A counted along it", "assay": "ITC binding of OTS964 to CDK11 triple mutant"}, "[8]": {"biological_target": "CDK2-cyclin A Gly11Glu (G11E) (Homo sapiens, UniProt P24941, G11E)", "assay": "ITC binding of OTS964 to CDK2 Gly11Glu-cyclin A"}, "[9]": {"biological_target": "CDK2 Phe80Met (F80M) (Homo sapiens, UniProt P24941, F80M)", "assay": "ITC binding of OTS964 to CDK2 Phe80Met", "how_it_was_run": "as §1"}, "[10]": {"system": "tumor cell lines harbouring FBXW7−/− mutations", "details": "FBXW7−/− versus FBXW7 wild-type tumor cell lines; ref O’Brien et al. (2022); cited from earlier work"}, "[11]": {"biological_target": "CDK2-cyclin A Ala144Gly (A144G) (Homo sapiens, UniProt P24941, A144G)", "assay": "ITC binding of OTS964 to CDK2 Ala144Gly-cyclin A"}, "[12]": {"biological_target": "CDK11 Gly223Ser (Homo sapiens, UniProt P21127, G579S)", "sequence (P21127 428-736 G579S)": "as the sequence (P21127 428-736 M516F) above, with F89M, G152S counted along it", "assay": "ITC binding of OTS964 to CDK11 Gly223Ser"}, "[13]": {"biological_target": "CDK11 Glu89Gly (E89G) (Homo sapiens, UniProt P21127, E445G)", "sequence (P21127 428-736 E445G)": "as the sequence (P21127 428-736 M516F) above, with E18G, F89M counted along it", "assay": "ITC binding of OTS964 to CDK11 Glu89Gly"}, "[14]": {"biological_target": "CDK11 Wild-type (CDK11B residues 72–380) (Homo sapiens, UniProt P21127)", "sequence (P21127 428-736)": "as the sequence (P21127 428-736 M516F) above, with F89M counted along it", "assay": "ITC binding of OTS964 to CDK11 wild-type"}, "[15]": {"system": "other CDKs", "details": "ref Lin et al., 2019, cited from earlier work"}, "[16]": {"biological_target": "CDK2 Gly11Glu (G11E) (Homo sapiens, UniProt P24941, G11E)", "assay": "ITC binding of OTS964 to CDK2 Gly11Glu", "how_it_was_run": "as §1"}, "[17]": {"biological_target": "CDK2-cyclin A Wild-type (Homo sapiens, UniProt P24941)", "assay": "ITC binding of OTS964 to CDK2-cyclin A wild-type", "details": "for Kd: mean ± SD"}, "[18]": {"biological_target": "CDK2-cyclin A Phe80Met (F80M) (Homo sapiens, UniProt P24941, F80M)", "assay": "ITC binding of OTS964 to CDK2 Phe80Met-cyclin A"}, "[19]": {"details": "ITC, CDK2 Gly11Glu with cyclin A"}, "[20]": {"details": "ITC, CDK2 Ala144Gly with cyclin A"}, "[21]": {"details": "ITC, CDK2 wild-type with cyclin A"}, "[22]": {"details": "ITC, CDK2 Phe80Met with cyclin A"}}, "data": [{"molecule": "Cc1ncc(-c2ccnc(Nc3ccc(S(C)(=O)=O)cc3)n2)n1C(C)C", "note": "[AZD5438]", "values": [{"measurement": "difference in affinity between CDK2 and CDK1", "setting": "[1]", "result": "~ 170 X"}]}, {"molecule": "Cc1cc(O)c(-c2ccc(C(C)CN(C)C)cc2)c2c1[nH]c(=O)c1sccc12", "note": "(stereo not drawn) [OTS964]", "values": [{"measurement": "more potent against CDK11 than against CDK7", "setting": "[2]", "result": 10, "unit": "X"}, {"measurement": "Kd", "setting": "[3]", "result": "0.556 ± 0.026", "unit": "µM"}, {"measurement": "Kd", "setting": "[4]", "result": "0.0317 ± 0.0138", "unit": "µM"}, {"measurement": "Kd", "setting": "[5]", "result": "16 ± 4.6", "unit": "µM"}, {"measurement": "N (sites)", "setting": "[5]; ITC, 25°C, CDK2 Ala144Gly, no cyclin", "result": 0.554, "unit": "sites"}, {"measurement": "ΔH", "setting": "[5]; ITC, CDK2 Ala144Gly, no cyclin", "result": "-10.6 ± 1.2", "unit": "kcal/mol"}, {"measurement": "ΔS", "setting": "[5]; ITC, CDK2 Ala144Gly, no cyclin", "result": "−13.4 ± 4.5", "unit": "cal/mol/K"}, {"measurement": "ΔG", "setting": "[5]; ITC, CDK2 Ala144Gly, no cyclin, ΔG = ΔH − TΔS", "result": "-6.56 ± 0.17", "unit": "kcal/mol"}, {"measurement": "Kd", "setting": "[6]", "result": "16.3 ± 1.7", "unit": "µM"}, {"measurement": "weaker binding than monomeric CDK11", "setting": "[6]; ITC KD, CDK2 without cyclin vs monomeric CDK11", "result": "~ 250 fold"}, {"measurement": "N (sites)", "setting": "[6]; ITC, 25°C, CDK2 wild-type, no cyclin", "result": 0.704, "unit": "sites"}, {"measurement": "ΔH", "setting": "[6]; ITC, CDK2 wild-type, no cyclin", "result": "-9.12 ± 0.60", "unit": "kcal/mol"}, {"measurement": "ΔS", "setting": "[6]; ITC, CDK2 wild-type, no cyclin", "result": "−8.66 ± 1.80", "unit": "cal/mol/K"}, {"measurement": "ΔG", "setting": "[6]; ITC, CDK2 wild-type, no cyclin, ΔG = ΔH − TΔS", "result": "-6.54 ± 0.06", "unit": "kcal/mol"}, {"measurement": "Kd", "setting": "[7]", "result": "0.32 ± 0.066", "unit": "µM"}, {"measurement": "Kd", "setting": "[8]", "result": "0.621 ± 0.016", "unit": "µM"}, {"measurement": "N (sites)", "setting": "[8]; ITC, 25°C, CDK2 Gly11Glu with cyclin A", "result": 1.16, "unit": "sites"}, {"measurement": "ΔH", "setting": "[8]; [19]", "result": "-7.13 ± 0.21", "unit": "kcal/mol"}, {"measurement": "ΔS", "setting": "[8]; [19]", "result": "4.48 ± 0.76", "unit": "cal/mol/K"}, {"measurement": "ΔG", "setting": "[8]; ITC, CDK2 Gly11Glu with cyclin A, ΔG = ΔH − TΔS", "result": "-8.47 ± 0.02", "unit": "kcal/mol"}, {"measurement": "Kd", "setting": "[9]", "result": "32.4 ± 1.9", "unit": "µM"}, {"measurement": "N (sites)", "setting": "[9]; ITC, 25°C, CDK2 Phe80Met, no cyclin", "result": 0.804, "unit": "sites"}, {"measurement": "ΔS", "setting": "[9]; ITC, CDK2 Phe80Met, no cyclin", "result": "−19.1 ± 1.1", "unit": "cal/mol/K"}, {"measurement": "ΔG", "setting": "[9]; ITC, CDK2 Phe80Met, no cyclin, ΔG = ΔH − TΔS", "result": "17.5 ± 0.6", "unit": "kcal/mol"}, {"measurement": "sensitivity to OTS964 treatment", "setting": "[10]", "result": "more sensitive"}, {"measurement": "Kd", "setting": "[11]", "result": "3.03 ± 0.15", "unit": "µM"}, {"measurement": "N (sites)", "setting": "[11]; ITC, 25°C, CDK2 Ala144Gly with cyclin A", "result": 1.04, "unit": "sites"}, {"measurement": "ΔH", "setting": "[11]; [20]", "result": "-6.92 ± 0.01", "unit": "kcal/mol"}, {"measurement": "ΔS", "setting": "[11]; [20]", "result": "2.04 ± 0.11", "unit": "cal/mol/K"}, {"measurement": "ΔG", "setting": "[11]; ITC, CDK2 Ala144Gly with cyclin A, ΔG = ΔH − TΔS", "result": "-7.53 ± 0.03", "unit": "kcal/mol"}, {"measurement": "Kd", "setting": "[12]", "result": "0.853 ± 0.056", "unit": "µM"}, {"measurement": "Kd", "setting": "[13]", "result": "0.0509 ± 0.0033", "unit": "µM"}, {"measurement": "Kd", "setting": "[14]", "result": "0.0654 ± 0.018", "unit": "µM"}, {"measurement": "binding to other CDKs tested", "setting": "[15]; KINOMEscan panel of CDKs", "result": "no apparent binding"}, {"measurement": "Kd", "setting": "[15]; other CDKs", "result": "> 3", "unit": "µM"}, {"measurement": "higher affinity for CDK11 than other CDKs", "setting": "[15]", "result": "at least 75 fold"}, {"measurement": "Kd", "setting": "[16]", "result": "6.82 ± 0.53", "unit": "µM"}, {"measurement": "N (sites)", "setting": "[16]; ITC, 25°C, CDK2 Gly11Glu, no cyclin", "result": 0.866, "unit": "sites"}, {"measurement": "ΔH", "setting": "[16]; ITC, CDK2 Gly11Glu, no cyclin", "result": "-9.45 ± 0.32", "unit": "kcal/mol"}, {"measurement": "ΔS", "setting": "[16]; ITC, CDK2 Gly11Glu, no cyclin", "result": "−8.05 ± 1.23", "unit": "cal/mol/K"}, {"measurement": "ΔG", "setting": "[16]; ITC, CDK2 Gly11Glu, no cyclin, ΔG = ΔH − TΔS", "result": "-7.05 ± 0.05", "unit": "kcal/mol"}, {"measurement": "enhancement of binding of CDK2 to OTS964 in the presence versus absence of cyclin A", "setting": "[17]; ITC KD", "result": 7, "unit": "fold"}, {"measurement": "N (sites)", "setting": "[17]; ITC, 25°C, CDK2 wild-type with cyclin A", "result": 1.00, "unit": "sites"}, {"measurement": "ΔH", "setting": "[17]; [21]", "result": "-8.64 ± 1.06", "unit": "kcal/mol"}, {"measurement": "ΔS", "setting": "[17]; [21]", "result": "−2.64 ± 2.99", "unit": "cal/mol/K"}, {"measurement": "ΔG", "setting": "[17]; ITC, CDK2 wild-type with cyclin A, ΔG = ΔH − TΔS", "result": "-7.85 ± 0.18", "unit": "kcal/mol"}, {"measurement": "Kd", "setting": "[17]; ITC, 25°C, CDK2 wild-type with cyclin A, n=2", "result": "1.82 ± 0.5", "unit": "µM"}, {"measurement": "Kd", "setting": "[17]; ITC, CDK2 in the presence of cyclin A", "result": "1.8 ± 0.5", "unit": "µM"}, {"measurement": "Kd", "setting": "[18]", "result": "4.98 ± 0.44", "unit": "µM"}, {"measurement": "N (sites)", "setting": "[18]; ITC, 25°C, CDK2 Phe80Met with cyclin A", "result": 1.28, "unit": "sites"}, {"measurement": "ΔH", "setting": "[18]; [22]", "result": "-9.69 ± 0.08", "unit": "kcal/mol"}, {"measurement": "ΔS", "setting": "[18]; [22]", "result": "−8.23 ± 0.44", "unit": "cal/mol/K"}, {"measurement": "ΔG", "setting": "[18]; ITC, CDK2 Phe80Met with cyclin A, ΔG = ΔH − TΔS", "result": "-7.24 ± 0.05", "unit": "kcal/mol"}]}]}
